The values that follow come from ChEMBL document CHEMBL5325455, “Daphnanes diterpenes from the latex of Hura crepitans L. and their PKCζ-dependent anti-proliferative activity on colorectal cancer cells” (Bioorg Med Chem, 2023).

The source made the active and inactive calls. The calls are words filed in the database; no cut-off is given here.

The test system of assay [1] is Caco-2. As to the kind of experiment: Cytostatic activity against human Caco-2 cells assessed as inhibition of cell growth at 0.5 ug/ml incubated for 48 hrs by MTS assay relative to control. Type of assay: functional. The method in brief: (§1)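 Caco-2 cells were seeded at 40 000/well 48 h before dosing. Compound was diluted from a 10 mg/mL DMSO stock into medium (0.125, 0.5 or 1 µg/mL final; DMSO ≤0.01%) and added in triplicate for 48 h. Viability was read by MTS absorbance at 490 nm and expressed relative to the DMSO control.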

Assay [2] concerns Caco-2. As to the kind of experiment: Induction of apoptosis in human Caco-2 cells assessed as increase in active caspase 3 level. Type of assay: functional, cell-based.
Assay [3] deals with Caco-2. Nature of the assay: Induction of morphological changes in human Caco-2 cells at 1 ug/ml preincubated for 30 mins with CRT0066854 hydrochloride followed by compound addition and measured after 48 hrs by Hoechst 3342 and phalloidin staining based confocal microscopic analysis. Type of assay: functional, cell-based. The settings on record: dose 1.0 µg/ml. The method in brief: (§2)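 CRT0066854 hydrochloride (2.5 µM) was added to Caco-2 cells 30 min before compound at 1 µg/mL. After 48 h, nuclei and actin cytoskeleton were labelled and confocal views taken with a 20X objective; duplicates from one experiment.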

In assay [4] the test system is Caco-2. As to the kind of experiment: Induction of morphological changes in human Caco-2 cells assessed as reorganization of epithelial tissue architecture by measuring effect on actin density at 1 ug/ml preincubated for 30 mins with CRT0066854 hydrochloride followed by compound addition and measured after 48 hrs by Hoechst 3342 and phalloidin staining based confocal microscopic analysis. Type of assay: functional, cell-based. Particulars: dose 1.0 µg/ml. The method in brief: as §2

The test system of assay [5] is Caco-2. As to the kind of experiment: Effect on beta-catenin protein expression in human Caco-2 cells at 1 ug/ml incubated for 48 hrs by Western blot analysis. Type of assay: functional, cell-based. The settings on record: dose 1.0 µg/ml. The method in brief:
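Caco-2 cells (0.25 × 10^6/well) were treated at 1 µg/mL for 48 h and lysed in pH 7.4 Tris/NaCl/Triton/EDTA buffer with protease and phosphatase inhibitors. 30 µg protein was run per lane on 4–15% gels and blotted for pSer9-GSK3β, total GSK3β, pSer473-Akt, total Akt and β-catenin, with actin as loading control. Detection was by ECL; n=2, t-test versus DMSO.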

The target in assay [6] is Glycogen synthase kinase-3 beta (Homo sapiens) (UniProt P49841). Nature of the assay: Inhibition of GSK3beta in human Caco-2 cells assessed as increase in phosphorylation at serine 9 residue at 1 ug/ml preincubated for 30 mins with CRT0066854 hydrochloride followed by compound addition and measured after 48 hrs by Western blot analysis. Type of assay: cell-based. Particulars: dose 1.0 µg/ml. In short, it runs like this:
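Caco-2 cells were pretreated with 2.5 µM CRT0066854 hydrochloride for 30 min, then treated at 1 µg/mL for 48 h. Lysates (30 µg protein) were immunoblotted for pSer9-GSK3β and total GSK3β, with actin loading control and ECL detection; n=2.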

The test system of assay [7] is Caco-2. Nature of the assay: Cytostatic activity against human Caco-2 cells assessed as reduction in cell growth at 1 ug/ml preincubated for 15 mins with PD0325901 followed by compound addition and measured after 48 hrs by MTS assay. Type of assay: functional, cell-based. The settings on record: dose 1.0 µg/ml. The method in brief:
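Caco-2 cells were pretreated with 0.5 µM PD0325901 for 15 min, then given compound at 1 µg/mL for 48 h. Viability was measured by MTS at 490 nm; n=3, t-test versus DMSO.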

The next assay concerns SARS-CoV-2. As to the kind of experiment: Antiviral activity against SARS-CoV-2 assessed as reduction in progeny production measured 24 hrs post infection by PFU assay. Type of assay: functional, organism-based. The settings on record: Severe acute respiratory syndrome coronavirus 2, 24 h.
In assay [8] the test system is Colorectal epithelial cell. Nature of the assay: Cytostatic activity against human Colorectal epithelial cells isolated from patient with well-differentiated colonic adenocarcinoma and undergone nine courses of chemotherapy cultured as organoids at 1 ug/ml incubated for 48 hrs by CellTiter-Glo luminescence assay. Type of assay: functional, cell-based. The settings on record: dose 1.0 µg/ml. The method in brief: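 Primary colonic epithelial cells (3 control and 2 CRC patients) were expanded as organoids or spheroids in Matrigel with EGF/noggin/Wnt3a/R-spondin medium. Single cells were seeded at 2500/well and allowed 48 h to form colonoids, then exposed for 48 h at 0.01, 0.1 or 1 µg/mL, with 5FdU at 1 µg/mL as positive control. Viability was read by CellTiter-Glo luminescence versus DMSO or medium control.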

Assay [9] concerns the target Protein kinase C delta type (Homo sapiens) (UniProt Q05655). As to the kind of experiment: Inhibition of PKCdelta in human Caco-2 cells assessed as reduction in protein phosphorylation at Ser664 residue at 1 ug/ml preincubated for 15 mins with PKCalpha inhibitor, Go6976 followed by compound addition and measured after 48 hrs by Western blot analysis. Type of assay: cell-based. Particulars: dose 1.0 µg/ml. The method in brief:
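Caco-2 cells were given 0.2 µM Gö6976 for 15 min, then compound at 1 µg/mL for 48 h. Lysates (30 µg protein) were blotted for pSer664-PKCδ and total PKCδ with actin loading control, and the pSer664/total PKCδ ratio was quantified. Data are from one experiment.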

The test system of assay [10] is Caco-2. Nature of the assay: Cytostatic activity against human Caco-2 cells assessed as inhibition of cell growth at 1 ug/ml incubated for 48 hrs by MTS assay relative to control. Type of assay: functional. In short, it runs like this:
as §1

Assay [11] addresses T1, Protein kinase C zeta type (Homo sapiens) (UniProt Q05513).
T1 sequence (whole entry): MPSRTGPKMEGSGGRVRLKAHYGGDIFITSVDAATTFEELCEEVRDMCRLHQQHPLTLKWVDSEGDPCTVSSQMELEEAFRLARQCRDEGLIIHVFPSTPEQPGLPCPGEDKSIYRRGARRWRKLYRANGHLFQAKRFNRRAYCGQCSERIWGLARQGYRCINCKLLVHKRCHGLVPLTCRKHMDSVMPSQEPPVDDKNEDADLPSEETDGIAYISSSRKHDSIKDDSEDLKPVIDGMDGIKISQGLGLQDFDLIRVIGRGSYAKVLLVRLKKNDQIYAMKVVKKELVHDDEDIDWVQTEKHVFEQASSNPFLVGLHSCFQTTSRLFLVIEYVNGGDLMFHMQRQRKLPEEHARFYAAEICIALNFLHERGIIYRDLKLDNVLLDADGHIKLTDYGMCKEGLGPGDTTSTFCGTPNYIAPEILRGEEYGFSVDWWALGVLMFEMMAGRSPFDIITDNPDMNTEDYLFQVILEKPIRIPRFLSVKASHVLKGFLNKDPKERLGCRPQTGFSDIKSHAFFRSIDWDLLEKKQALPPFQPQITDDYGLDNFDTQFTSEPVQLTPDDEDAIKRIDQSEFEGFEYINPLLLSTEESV
Nature of the assay: Activation of PKCzeta in human Caco-2 cells assessed as increase in colocalization of PKCzeta and actin in peripheral to cell aggregates at 1 ug/ml measured after 48 hrs by immunostaining analysis. Particulars: filed as activator, dose 1.0 µg/ml. Type of assay: cell-based. In short, it runs like this:
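Caco-2 cells were seeded at 40 000/well and treated for 48 h as in the viability assay. They were fixed in 3.7% PFA for 20 min and permeabilised in HBSS/0.5% Triton X100/1% BSA. Anti-PKCζ (1/50) or anti-PKCα (1/200) was applied overnight at 4°C, then Alexa 488 secondary for 45 min. Phalloidin and Hoechst counterstained the cells before confocal imaging; PKCα signal was quantified by immunofluorescence.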

Chain of Glycogen synthase kinase-3 beta (Homo sapiens) (P49841 whole entry, looked up): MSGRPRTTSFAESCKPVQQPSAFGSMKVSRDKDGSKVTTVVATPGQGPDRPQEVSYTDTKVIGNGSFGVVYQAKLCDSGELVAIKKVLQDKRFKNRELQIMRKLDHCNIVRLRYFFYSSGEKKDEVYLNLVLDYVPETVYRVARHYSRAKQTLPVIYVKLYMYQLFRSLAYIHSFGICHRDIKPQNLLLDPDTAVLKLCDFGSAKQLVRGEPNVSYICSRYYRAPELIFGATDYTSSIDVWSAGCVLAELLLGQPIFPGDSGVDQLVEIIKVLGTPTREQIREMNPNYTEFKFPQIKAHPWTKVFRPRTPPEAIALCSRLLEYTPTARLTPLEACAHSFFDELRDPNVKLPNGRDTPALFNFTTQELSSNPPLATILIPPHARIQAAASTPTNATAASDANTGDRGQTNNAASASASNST
Chain of Protein kinase C delta type (Homo sapiens) (Q05655 whole entry, looked up): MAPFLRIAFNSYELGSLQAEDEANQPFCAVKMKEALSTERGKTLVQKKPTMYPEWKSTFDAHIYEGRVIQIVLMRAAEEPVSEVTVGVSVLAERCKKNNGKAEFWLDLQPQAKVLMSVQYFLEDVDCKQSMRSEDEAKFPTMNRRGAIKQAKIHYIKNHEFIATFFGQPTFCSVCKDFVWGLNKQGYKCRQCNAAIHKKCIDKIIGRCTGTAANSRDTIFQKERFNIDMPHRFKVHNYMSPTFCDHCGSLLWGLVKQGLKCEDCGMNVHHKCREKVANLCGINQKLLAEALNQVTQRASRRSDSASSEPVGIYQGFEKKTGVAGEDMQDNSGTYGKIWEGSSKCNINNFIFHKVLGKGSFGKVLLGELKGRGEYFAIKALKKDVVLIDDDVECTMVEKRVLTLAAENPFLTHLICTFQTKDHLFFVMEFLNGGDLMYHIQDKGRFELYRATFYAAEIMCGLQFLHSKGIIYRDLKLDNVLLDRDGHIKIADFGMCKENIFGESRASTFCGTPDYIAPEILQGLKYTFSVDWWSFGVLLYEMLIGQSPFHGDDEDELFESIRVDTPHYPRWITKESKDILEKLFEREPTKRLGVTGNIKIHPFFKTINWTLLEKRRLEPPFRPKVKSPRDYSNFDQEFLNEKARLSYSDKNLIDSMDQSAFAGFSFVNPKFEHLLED

For the compound `C=C(C)[C@]12C[C@@H](C)[C@@]34O[C@](/C=C/C=C/CCCCCCCCC)(O[C@@H]1[C@@H]3[C@@H]1O[C@]1(CO)[C@@H](O)[C@]1(O)C(=O)C(C)=C[C@H]14)O2`, the inhibition at 0.5 µg/mL in the assay on Caco-2 [1] is 20%. Further, the outcome in the assay on Caco-2 [2], in the assay on Caco-2 [3], in the assay on Caco-2 [4], in the assay on Caco-2 [5] and in the assay on Caco-2 [7] was inactive. In addition, the inhibition entry in [6] was “inactive”. Moreover, the IC50 in the assay on SARS-CoV-2 was 64.2 µM. The outcome in [8] was Active. Besides, the inhibition entry in assay [9] is “Active”.
In the case of `C=C(C)[C@]12C[C@@H](C)[C@@]34O[C@](/C=C/[C@@H]5O[C@H]5CCCCCCCCC)(O[C@@H]1[C@@H]3[C@@H]1O[C@]1(CO)[C@@H](O)[C@]1(O)C(=O)C(C)=C[C@H]14)O2`, in the assay on Caco-2 [10], the inhibition at 1 µg/mL is 30%. Also, the result with Caco-2 [2], with Caco-2 [3] and in the assay with Caco-2 [5] was inactive. Also, the result in assay [11] and in assay [8] was Active. In addition, the inhibition result in assay [6] is “inactive”.
